# Most compounds without a hit are left out; they make up all but 1.1% or so of the library.
# Diaphorase act: diaphorase activation or chemical reduction counter-screen | Diaphorase/resazurin coupled assay, resorufin fluorescence, 16 min; hits give high values; 1 = vehicle wells, 0 = NADH-free wells | activation factor at 20 µM | 190,000 tested, 0.005% active | AID 1229;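 active = diaphorase activity raised at least twofold by the compound at 20 µM; inactive = activation factor below 2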
#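 Measured by – red resorufin fluorescence at 544/590 nm excitation/emission · Test system – Clostridium kluyveri diaphorase, purified enzyme · Incubation – reaction time 16 min, room temperature · Buffer or medium – 50 mM HEPES pH 7.4 with 4.542 mM MgCl2, 0.005% Tween 20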
# PMI act hi M6P: PMI (human) activation, high substrate; P34949; coupled PMI enzyme assay, resazurin fluorescence, 20 min; hits give high values; 1 = untreated enzyme, 0 = substrate-free blank; activation factor at 20 µM; 190,000 tested, 0.34% active; AID 1216;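 active = activation factor of 2 or more at 20 µM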
# Target sequence (P34949 whole entry, looked up): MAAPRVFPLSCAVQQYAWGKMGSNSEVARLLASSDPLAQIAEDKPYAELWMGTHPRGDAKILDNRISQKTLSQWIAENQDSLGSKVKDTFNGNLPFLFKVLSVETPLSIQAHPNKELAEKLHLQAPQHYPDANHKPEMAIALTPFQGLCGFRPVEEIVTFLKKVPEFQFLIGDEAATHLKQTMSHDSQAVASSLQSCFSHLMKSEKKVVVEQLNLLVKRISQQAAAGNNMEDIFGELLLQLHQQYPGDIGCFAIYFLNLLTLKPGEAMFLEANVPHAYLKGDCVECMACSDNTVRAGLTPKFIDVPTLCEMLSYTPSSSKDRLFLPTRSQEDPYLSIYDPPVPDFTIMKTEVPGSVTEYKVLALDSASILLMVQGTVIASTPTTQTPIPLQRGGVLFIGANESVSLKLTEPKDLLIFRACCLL
#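 Technique: Diaphorase-driven resazurin-to-resorufin fluorescence, excitation 544, emission 590 nm | Assay system: Human PMI in coupled enzyme assay | Times: Enzyme reaction with compound 20 min at room temperature | Medium: HEPES-buffered pH 7.4 with magnesium and detergent | Reagent: Mannose-6-phosphate 1.0 mM (near-saturating) plus 0.22 mM NADP+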
# G6PDH counter: counter-screen for G6PDH assay hits: L. mesenteroides G6PDH inhibition; Purified L. mesenteroides G6PDH, diaphorase/resazurin coupled fluorescence, 45 min; inhibition, % at 5 µM; 200,000 tested, 0.12% active; AID 1020; in the data active = inhibition above about 50%
# PMI activator: increases human mannose-6-phosphate isomerase activity; AID 1214; activation factor at 20 µM; purified human PMI, coupled resazurin fluorescence, 20 min; hits give high values; 1 = vehicle control, 0 substrate-free wells; P34949; 190,000 tested, 0.005% active;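 active = activation factor of 2 or more at 20 µM, relative to plate controls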
# Diaphorase inh: diaphorase inhibition or chemical oxidation counter-screen | inhibition, % at 20 µM | AID 1217 | diaphorase resazurin-to-resorufin fluorescence, NADH, 16 min; bacterial (C. kluyveri) enzyme, not human | 190,000 tested, 0.69% active;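 active = primary screen inhibition at 20 µM above a set limit, cut at about 50% in these data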;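 note: plate controls were DMSO with full reaction for no effect and wells lacking NADH for full effect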
#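 Assay system – diaphorase enzyme from Clostridium kluyveri · Amount – diaphorase 0.14 U/mL (working solution) · Times – reaction incubation of 16 min at room temperature · Controls – No-NADH positive control and DMSO neutral control · Signal – resorufin fluorescence 544/590 nm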
# An asterisk follows results filed as active; . = no result shown.
SMILES,Diaphorase act,PMI act hi M6P,G6PDH counter,PMI activator,Diaphorase inh
CSCCC(NC(=O)c1ccccc1Br)C(=O)Nc1ccc(C)cc1 (stereo unspecified),1,1.1,7,1.1,-1
O=C(O)CN1C(=O)/C(=C\c2cn(CC(=O)N3CCOCC3)c3ccccc23)SC1=S,0.9,0.9,1,0.9,11
O=S(=O)(c1ccccc1)N1CCC2(CC1)OCCO2,0.9,0.9,-5,0.9,11
Cc1cccc2cc(C(c3nnnn3CC3CCCO3)N3CCc4ccccc4C3)c(=O)[nH]c12 (stereo unspecified),0.4,1.3,22,1,55*
C=CCn1c(C)cc(C2=NNC(=NCc3ccccc3)SC2)c1C,1,1.1,6,1.2,-4
Cc1ccc2cc(C(c3nnnn3Cc3ccccc3)N3CCc4ccccc43)c(=O)[nH]c2c1 (stereo unspecified),0.6,1.2,-3,0.9,41
COc1ccc(NC(=O)c2cc3cccc(OC)c3oc2=Nc2ccc(C(=O)O)cc2)cc1OC,0.2,0.9,-2,0.9,78*
O=C(N/N=C/c1ccc(-c2ccccc2[N+](=O)[O-])o1)[C@H]1C[C@@H]1c1ccccc1,0.5,0.4,13,0.6,52*
CCOC(=O)CSc1nc2c(sc(=S)n2Cc2ccco2)c(=O)n1-c1ccccc1,0.8,0.8,8,0.9,24
C=CCNc1nc(NCc2ccccc2)c(C#N)c2c1CN(C)CC2,0.4,0.3,12,0.5,63*
O=C(CSc1nc2ccccc2s1)Nc1cc(C(=O)O)cc(C(=O)O)c1,0.4,1.2,7,1.1,62*
c1ccc2c3c(cc(N4CCOCC4)c2c1)OC1(N2CCOCC2)CCCCC1O3 (stereo unspecified),0.7,0.4,50*,0.7,25
CNC(=S)N1N=C(c2ccc(C)cc2)CC1c1ccc(N(C)C)cc1 (stereo unspecified),1,0.9,-6,1,-4
CCc1ccc(C2CC(=O)N3CN(c4ccccc4)CSC3=C2C#N)cc1 (stereo unspecified),0.5,1.5,19,1,55*
COc1cc(C(=O)NCC(=O)N/N=C/c2ccc(OC(=O)c3ccco3)cc2)cc(OC)c1OC,0.9,1,-6,0.9,13
Cc1ccc(NC(=O)CC(=O)NCCN2CCOCC2)cc1,0.9,0.9,0,0.9,6
Oc1ccc(/C=N/N=C(c2ccccc2)c2ccccc2)c(O)c1O,0.3,0.4,-28,0.3,75*
Oc1c(Cl)cc(Cl)cc1C1=NNC(c2ccc(Cl)cc2)C1 (stereo unspecified),1,2.6*,2,1.8,-1
COc1c(C)cccc1C(=O)NC(=S)Nc1cccc2nsnc12,0.3,1,10,1.1,66*
CCOC(=O)c1c(NC(=O)c2ccco2)n(C2CCCCC2)c2nc3ccccc3nc12,0.3,0.4,38,0.5,69*
COc1cccc2c(SCC(=O)N/N=C/c3ccc(O)c(O)c3)cc(C)nc12,0.5,1,10,0.6,54*
O=C1c2cccc3c(N4CCCCC4)ccc(c23)C(=O)N1c1cccc(O)c1,0.4,1,8,0.9,60*
CCC(C)(C)C1CCC(=NNC(=S)Nc2ccccc2)CC1 (stereo unspecified),0.9,2.3*,2,1.7,14
COc1ccc(C)cc1NC(=O)CNc1ccc(C(C)=O)cc1,0.9,1,6,1,13
Cc1cc([N+](=O)[O-])nn1CC(=O)NNC(=S)Nc1ccc([N+](=O)[O-])cc1,0.4,0.9,10,1.1,62*
O=C(NNC(=S)NC(=O)c1cccnc1)c1ccccc1,0.8,0.9,8,0.8,24
COc1ccc(/C=N/NC(=O)CCN2CCN(c3ccccc3)CC2)c(OC)c1OC,1,0.9,-21,1,3
Cc1ccc2nc(NC(=O)CSc3nncc(=O)n3N)sc2c1,1,1.1,4,1,2
O=[N+]([O-])c1ccccc1/C=C/C=N/n1c(-c2ccccc2)n[nH]c1=S,0.3,1.1,1,1.1,68*
CSc1ccccc1-c1nnc(-c2ccc(Cl)cc2Cl)o1,0.8,0.8,3,0.8,19
